# Measurements collected from several papers.
# Protocols differ between the studies behind these lines.
# Target: Tyrosine-protein kinase TXK (TXK, Homo sapiens, UniProt P42681)
# Residues used in one study (P42681 1-527): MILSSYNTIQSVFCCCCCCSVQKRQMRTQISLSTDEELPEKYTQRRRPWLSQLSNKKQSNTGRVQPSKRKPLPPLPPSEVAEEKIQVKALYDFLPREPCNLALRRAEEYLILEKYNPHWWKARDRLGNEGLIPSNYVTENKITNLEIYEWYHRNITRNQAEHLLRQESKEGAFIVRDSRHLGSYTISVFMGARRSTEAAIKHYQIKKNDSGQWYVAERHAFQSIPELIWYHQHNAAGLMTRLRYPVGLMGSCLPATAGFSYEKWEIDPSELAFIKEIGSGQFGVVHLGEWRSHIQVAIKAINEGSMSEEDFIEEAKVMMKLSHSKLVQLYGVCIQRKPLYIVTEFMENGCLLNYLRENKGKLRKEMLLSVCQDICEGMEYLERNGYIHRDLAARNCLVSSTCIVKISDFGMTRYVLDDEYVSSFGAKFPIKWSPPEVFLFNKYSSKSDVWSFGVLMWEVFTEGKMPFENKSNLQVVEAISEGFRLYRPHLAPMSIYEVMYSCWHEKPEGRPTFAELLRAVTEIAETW
SMILES,test,conditions,quantity,value
O=C(Nc1cnn(-c2csc(C(=O)NC3COC3)c2)c1)Nc1c(F)cccc1Cl,"enzyme activity, inhibitor",5 µM,remaining activity,90.8%
COc1cc(-c2cn(C3CCc4ccccc4N(CC(F)(F)F)C3=O)nn2)ccc1-n1ccc(C)n1 (stereo not drawn),"binding, competition with immobilised ligand",1 µM,remaining binding,84%
N#CCCc1ccc2c(c1)-c1[nH]c3ccc([N+](=O)[O-])cc3c1CC(=O)N2,cell-free assay,0.5 µM,remaining signal,67.6%
CCN(CC)c1ccc(C2=NNC(=O)CC2C)cc1[N+](=O)[O-] (stereo not drawn),"enzyme activity, inhibitor",10 µM,remaining activity,84%
Cn1nc(C(=O)NCc2ccc(C(=O)O)cc2)cc1-c1ccc2[nH]ccc2c1,"binding, competition with immobilised ligand",0.1 µM,remaining binding,90%
Nc1ncnc2occ(-c3ccc(NC(=O)Nc4cc(C(F)(F)F)ccc4F)cc3)c12,"enzyme activity, inhibitor",20 µM,remaining activity,14%
c1nc2c(Nc3ccc4c(c3)OCCO4)nc(Nc3ccc4c(c3)OCCO4)nc2[nH]1,"enzyme activity, inhibitor",10 µM,activity vs control,8%
Cc1sc(C(=O)NC2COC2)cc1-n1cc(NC(=O)Nc2c(F)cccc2Cl)cn1,"enzyme activity, inhibitor",10 µM,remaining activity,76.7%
Cc1cnc(NC2CCOCC2)nc1-n1cnc(C(=O)NC(CN)c2cc(F)cc(Cl)c2)c1 (stereo not drawn),"enzyme activity, inhibitor, radiometric",1 µM,remaining activity,102%
CCS(=O)(=O)c1cc2cc(C[C@](O)(CC(C)(C)c3ccc(F)cc3C(N)=O)C(F)(F)F)[nH]c2cn1,"cell-free assay, competition with immobilised ligand",1 µM,remaining binding,90%
CC(C)(C)c1nc2c(s1)c1nc(N)ncc1c1ccc(NS(=O)(=O)c3c(F)cccc3F)c(F)c12,"enzyme activity, inhibitor, radiometric",1 µM,remaining activity,71%
CCOc1cc(-c2nncn2C)ccc1Nc1ncc2cc(C)nc(NCC(C)(C)C)c2n1,"enzyme activity, inhibitor, FRET",1 µM,inhibition,< 15%
COc1cc2ncnc(Nc3ccc(Oc4ccccc4)c(C)c3C)c2cc1OC,"enzyme activity, inhibitor",1 µM,inhibition,2%
CS(=O)(=O)CCNCc1ccc(-c2ccc3ncnc(Nc4ccc(OCc5cccc(F)c5)c(Cl)c4)c3c2)o1,cell-free assay,0.5 µM,remaining signal,110%
CN(C(=O)c1ccccc1)c1cc(N(C)c2ccc3c(c2)CCc2ccc(C(=O)NCCN4CCOCC4)cc2C3=O)ccc1F,"binding, competition with immobilised ligand",1 µM,remaining binding,79%
CC/C(=N\NC(=O)NCc1cccc(O)c1)c1ccc(O)c(C)c1O,"enzyme activity, inhibitor",0.1 µM,inhibition,-0.3%
CCOC(=O)c1cc2cc(-c3cc(C(=O)NCc4ccc(C(=O)O)cc4)nn3C)ccc2[nH]1,"binding, competition with immobilised ligand",0.1 µM,remaining binding,90%
COc1cc(Cl)c(C(=O)N[C@@H](CN[C@H]2CC[C@@H](N)CC2)Cc2ccc(C#N)cc2)cc1-c1ccc(CN[C@H](C)c2ccc(C)cc2)o1,"enzyme activity, inhibitor",1 µM,remaining activity,88%
